# Assay results gathered from unrelated publications.
# Protocols differ between the studies behind these lines.
# Target: Serine/threonine-protein kinase Sgk2 (SGK2, Homo sapiens, UniProt Q9HBY8)
# Residues used in one study (Q9HBY8 1-367): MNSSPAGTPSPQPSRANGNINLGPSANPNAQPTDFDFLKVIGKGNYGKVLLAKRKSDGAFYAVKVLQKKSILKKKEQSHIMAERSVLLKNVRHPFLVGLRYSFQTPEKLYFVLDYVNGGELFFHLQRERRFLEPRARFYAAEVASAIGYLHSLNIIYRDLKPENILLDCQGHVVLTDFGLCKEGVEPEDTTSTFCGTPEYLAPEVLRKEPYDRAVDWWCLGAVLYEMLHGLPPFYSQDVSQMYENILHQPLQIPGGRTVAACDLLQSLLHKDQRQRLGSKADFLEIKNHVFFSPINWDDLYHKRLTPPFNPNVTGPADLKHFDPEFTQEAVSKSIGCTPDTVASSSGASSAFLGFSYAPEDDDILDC
SMILES,observed,technique,concentration,remaining binding
O=C(NCc1ncc(C(F)(F)F)cc1Cl)c1ccc2c(c1)C1(CCS(=O)(=O)CC1)[C@H](C1CC1)N2S(=O)(=O)c1ccc(F)cc1,cell-free assay,competition with immobilised ligand,1 µM,83%
CN(C)c1nccc(-c2cnc3ncccn23)n1,binding,,1 µM,81%
c1cncc(-c2cccc(Nc3nccc(NC4CCCCC4)n3)c2)c1,binding,competition with immobilised ligand,10 µM,95%
Nc1ncc2c(n1)-c1c([nH]c3ccc(C#CC4CC4)cc13)CCCC2,binding,competition with immobilised ligand,1 µM,96%
C[C@@H](c1ccc(-n2cnc3c(N)ncnc32)cc1)N1CCc2nn(C)c(Cc3ccccc3)c2C1=O,binding,competition with immobilised ligand,0.1 µM,48%
CN(c1nccc(-c2cnn3ncccc23)n1)C1CC1,binding,,1 µM,86%
O=C(c1ccc(Nc2ncc(Cl)c(-c3ccc(Cl)s3)n2)cc1)N1CCC(N2CCCC2)CC1,binding,competition with immobilised ligand,1 µM,100%
CCOC(=O)c1cc2cc(-c3cc(C(=O)NCc4ccc(C(=O)O)cc4)nn3C)ccc2[nH]1,cell-free assay,competition with immobilised ligand,0.1 µM,100%
C=CC(=O)N1CCC(C(=O)NCC(=O)N2CCN(c3nc(-c4cnc(N)nc4C(F)F)nc(N4CCOCC4)n3)CC2)CC1,binding,competition with immobilised ligand,1 µM,86%
O=C(NCCCN1CCOCC1)c1ccc(Nc2nccc(-c3cc4ccccc4s3)n2)cc1,binding,competition with immobilised ligand,1 µM,55%
N[C@@H]1CCN(c2nccc(-c3cnn4ncccc34)n2)C1,binding,,1 µM,100%
CC(=O)N1CCC(c2ccc(C(=O)NC(=N)N)cc2C(F)(F)F)CC1,cell-free assay,competition with immobilised ligand,1 µM,100%
COc1cnc(Nc2cccc(S(N)(=O)=O)c2)nc1N1CCN(c2ccccc2)C(=O)C1,binding,competition with immobilised ligand,1 µM,83%
O=C(c1ccc(Nc2ncc(Cl)c(-c3cc4ccccc4s3)n2)cc1)N1CCC(N2CCCC2)CC1,binding,competition with immobilised ligand,1 µM,48%
CN(CCCC(F)(F)F)c1nccc(-c2cnn3ncccc23)n1,binding,,1 µM,93%
COCCOc1nc(-c2ccc(Cl)nc2)nc2c1CN(C(=O)c1ncn3ccccc13)CC2,cell-free assay,competition with immobilised ligand,0.1 µM,88%
C[C@@H]1CCN(c2nccc(-c3cnn4ncccc34)n2)C1,binding,,1 µM,81%
CC1=C(C#N)C(c2ccc3c(c2)c(NC(=O)c2ccccc2C)nn3C)C(C#N)=C(C)N1,cell-free assay,competition with immobilised ligand,1 µM,73%
F[C@@H]1CCN(c2nccc(-c3cnn4ncccc34)n2)C1,binding,,1 µM,92%
CC1=C(C#N)[C@@H](c2ccc3[nH]nc(C)c3c2)C(C#N)=C(c2ccc(Cl)cc2)N1,cell-free assay,competition with immobilised ligand,1 µM,100%
O=C(NCC1CCOCC1)c1n[nH]cc1NC(=O)c1c(F)cccc1F,binding,competition with immobilised ligand,1 µM,94%
